# Source: ChEMBL document CHEMBL1123563, “New antifilarial agents. 1. Epoxy sulfonamides and ethynesulfonamides” (J Med Chem, 1987)
# Active and inactive are the calls of the source.
# Tests used:
# [1] = Effective concentration of compound necessary to kill 50% of infective larvae of Molinema dessetae after 7 days was determined in vitro; Value ranges from 20-100; type: functional
# Outline: (§1)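 Infective larvae from the intermediate host were decontaminated and held 20 per 1.5 mL in a biphasic medium: L929 feeder layer with RPMI and fetal calf serum (90:10), plus penicillin and streptomycin. Compound solutions at several concentrations were made in DMSO, and 10 μL of each was added. After 7 days, survival was corrected by control, in duplicate runs. EC ranges are given in μM.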
# molinema dessetae [2] = experiment: Antifilarial activity against Molinema dessetae in vivo against male adult worms at a dose of 200 mg/kg subcutaneously once a day for 5 days; Inactive; type: functional, organism-based; parameters: dose 200 mg/kg
# Outline: (§2)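 Proechimys oris of both sexes were each infected with 200 infective larvae dissected from Aedes aegypti mosquitoes. Microfilaremia was checked, and the rodents were treated 150–180 days post-infection. Compound was given subcutaneously as a 1% carboxymethylcellulose suspension once daily for 5 consecutive days. Microfilaremia was followed for 6 weeks, then adult male and female worms were counted at autopsy. A compound was scored active if no males and ≤1.6 females were found (p = 0.12).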
# molinema dessetae [3] = experiment: Effective concentration of compound necessary to kill 90% of infective larvae of Molinema dessetae after 7 days was determined in vitro; Value ranges from 20-100; type: functional; outline: as §1
# [4] = Antifilarial activity against Molinema dessetae in vivo in Proechimys oris the natural host at a dose of 200 mg/kg subcutaneously once a day for 5 days. Value is expressed as number of infected P. oris.; type: functional; conditions: route subcutaneous; outline: as §2
# molinema dessetae [5] = experiment: Antifilarial activity against Molinema dessetae in vivo against female adult worms at a dose of 200 mg/kg subcutaneously once a day for 5 days; Inactive; type: functional, organism-based; parameters: dose 200 mg/kg; outline: as §2
# molinema dessetae [6] = tested on: molinema dessetae;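 further: in vitro assay on infective-stage larvae, EC90 being the concentration lethal to 90% of larvae after 7 days of exposure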
# [7] = Effective concentration of compound necessary to kill 50% of infective larvae of Molinema dessetae after 7 days was determined in vitro; type: functional
# molinema dessetae [8] = experiment: Antifilarial activity against Molinema dessetae in vivo against female adult worms at a dose of 0.2 mg/kg subcutaneously once a day for 5 days; Active; type: functional, organism-based; parameters: dose 0.2 mg/kg
# molinema dessetae [9] = experiment: Antifilarial activity against Molinema dessetae in vivo against male adult worms at a dose of 0.2 mg/kg subcutaneously once a day for 5 days; Active; type: functional, organism-based; parameters: dose 0.2 mg/kg
# molinema dessetae [10] = experiment: Antifilarial activity against Molinema dessetae in vivo in Proechimys oris the natural host at a dose of 0.2 mg/kg subcutaneously once a day for 5 days. Value is expressed as number of infected P. oris.; type: functional, organism-based; parameters: dose 0.2 mg/kg
# [11] = Effective concentration of compound necessary to kill 50% of infective larvae of Molinema dessetae after 7 days was determined in vitro; Value ranges from 100-500; type: functional; outline: as §1
# molinema dessetae [12] = experiment: Antifilarial activity against Molinema dessetae in vivo against female adult worms at a dose of 10 mg/kg subcutaneously once a day for 5 days; Active; type: functional, organism-based; parameters: dose 10 mg/kg; outline: as §2
# molinema dessetae [13] = experiment: Antifilarial activity against Molinema dessetae in vivo against male adult worms at a dose of 10 mg/kg subcutaneously once a day for 5 days; Active; type: functional, organism-based; parameters: dose 10 mg/kg; outline: as §2
# [14] = Antifilarial activity against Molinema dessetae in vivo in Proechimys oris the natural host at a dose of 10 mg/kg subcutaneously once a day for 5 days. Value is expressed as number of infected P. oris.; type: functional; conditions: route subcutaneous; outline: as §2
# molinema dessetae [15] = experiment: Effective concentration of compound necessary to kill 90% of infective larvae of Molinema dessetae after 7 days was determined in vitro; Value ranges from 100-500; type: functional; outline: as §1
# [16] = Antifilarial activity against Molinema dessetae in vivo in Proechimys oris the natural host at a dose of 100 mg/kg subcutaneously once a day for 5 days. Value is expressed as number of infected P. oris.; type: functional; conditions: route subcutaneous; outline: as §2
# molinema dessetae [17] = experiment: Antifilarial activity against Molinema dessetae in vivo against male adult worms at a dose of 100 mg/kg subcutaneously once a day for 5 days; Inactive; type: functional, organism-based; parameters: dose 100 mg/kg; outline: as §2
# molinema dessetae [18] = experiment: Antifilarial activity against Molinema dessetae in vivo against female adult worms at a dose of 100 mg/kg subcutaneously once a day for 5 days; Inactive; type: functional, organism-based; parameters: dose 100 mg/kg; outline: as §2
# molinema dessetae [19] = experiment: Antifilarial activity against Molinema dessetae in vivo against female adult worms at a dose of 200 mg/kg subcutaneously once a day for 5 days; Active; type: functional, organism-based; parameters: dose 200 mg/kg; outline: as §2
# molinema dessetae [20] = experiment: Antifilarial activity against Molinema dessetae in vivo against male adult worms at a dose of 200 mg/kg subcutaneously once a day for 5 days; Active; type: functional, organism-based; parameters: dose 200 mg/kg; outline: as §2
# molinema dessetae [21] = experiment: Antifilarial activity against Molinema dessetae in vivo against female adult worms at a dose of 10 mg/kg subcutaneously once a day for 5 days; Inactive; type: functional, organism-based; parameters: dose 10 mg/kg; outline: as §2
# molinema dessetae [22] = experiment: Antifilarial activity against Molinema dessetae in vivo against male adult worms at a dose of 100 mg/kg subcutaneously once a day for 5 days; Active; type: functional, organism-based; parameters: dose 100 mg/kg; outline: as §2
# molinema dessetae [23] = experiment: Antifilarial activity against Molinema dessetae in vivo against female adult worms at a dose of 100 mg/kg subcutaneously once a day for 5 days; Active; type: functional, organism-based; parameters: dose 100 mg/kg; outline: as §2
# molinema dessetae [24] = experiment: Antifilarial activity against Molinema dessetae in vivo against female adult worms at a dose of 200 mg/kg subcutaneously once a day for 5 days; type: functional, organism-based; parameters: dose 200 mg/kg; outline: as §2
Compound,Activity (molinema dessetae [2]),Activity [4],Activity (molinema dessetae [5]),EC90 (molinema dessetae [6]),EC50 [7],further results
O=S(=O)(C1OC1c1ccccc1)N1CCN(c2cccc(C(F)(F)F)c2)CC1 (configuration not stated),inactive,2,inactive,,,EC50 [1]: 100 µM; EC90 (molinema dessetae [3]): 100 µM
Cc1cccc(C2OC2S(=O)(=O)N2CCOCC2)c1 (configuration not stated),inactive,2,inactive,< 20 µM,< 20 µM,
C[C@@]1(c2ccccc2)O[C@@H]1S(=O)(=O)N1CCOCC1,inactive,2,inactive,> 500 µM,> 500 µM,
IVERMECTIN [listing 1 of 2 here],,,,< 20 µM,,Activity (molinema dessetae [8]): Active; Activity (molinema dessetae [9]): Active; Activity (molinema dessetae [10]): 2
CCOC(=O)N1CCN(S(=O)(=O)C2OC2c2ccccc2)CC1 (configuration not stated),inactive,2,inactive,,< 20 µM,EC90 (molinema dessetae [3]): 100 µM
O=S(=O)(/C=C\c1ccccc1)N1CCOCC1,,,,> 500 µM,,EC50 [11]: 500 µM
O=S(=O)(C1CC1c1ccccc1)N1CCOCC1 (configuration not stated),inactive,2,inactive,,,
CN1CCN(S(=O)(=O)[C@@H]2O[C@H]2c2ccccc2)CC1,,,,,,Activity (molinema dessetae [12]): Active; EC50 [1]: 100 µM; Activity (molinema dessetae [13]): Active; Activity [14]: 4; EC90 (molinema dessetae [3]): 100 µM
CC1OC1S(=O)(=O)N(C)C (configuration not stated),inactive,2,inactive,,,EC90 (molinema dessetae [15]): 500 µM; EC50 [1]: 100 µM
Cc1ccc(C2OC2S(=O)(=O)N2CCN(C)CC2)cc1 (configuration not stated),inactive,2,inactive,,,EC90 (molinema dessetae [15]): 500 µM; EC50 [1]: 100 µM
O=C(CN1CCOCC1)c1ccccc1,,,,> 500 µM,> 500 µM,Activity [16]: 2; Activity (molinema dessetae [17]): inactive; Activity (molinema dessetae [18]): inactive
O=S(=O)(C#Cc1ccccc1)N1CCOCC1,,2,,< 20 µM,< 20 µM,Activity (molinema dessetae [19]): Active; Activity (molinema dessetae [20]): Active; Activity (molinema dessetae [21]): inactive; Activity [16]: 2; Activity [14]: 2; Activity (molinema dessetae [22]): Active
Cc1ccccc1C1OC1S(=O)(=O)N1CCOCC1 (configuration not stated),inactive,1,inactive,< 20 µM,< 20 µM,
O=S(=O)(C1OC1c1ccccc1)N1CCN(c2ccccc2)CC1 (configuration not stated),,,,,,Activity [16]: 2; EC50 [1]: 100 µM; Activity (molinema dessetae [17]): inactive; EC90 (molinema dessetae [3]): 100 µM; Activity (molinema dessetae [18]): inactive
CCCCCCc1ccc(C2OC2S(=O)(=O)N2CCOCC2)cc1 (configuration not stated),inactive,1,inactive,,,
CN1CCN(S(=O)(=O)C#Cc2ccccc2)CC1,inactive,1,inactive,< 20 µM,< 20 µM,
CN1CCNCC1 [METHYLPIPERAZINE],,,,> 500 µM,> 500 µM,
CCN(CC)C(=O)N1CCN(C)CC1 [DIETHYLCARBAMAZINE],,2,,> 500 µM,> 500 µM,Activity (molinema dessetae [19]): Active; Activity (molinema dessetae [20]): Active
C[C@H]1O[C@H]1S(=O)(=O)N1CCOCC1,,,,> 500 µM,,EC50 [11]: 500 µM
O=S(=O)(C1OC1c1ccc(Cl)cc1)N1CCOCC1 (configuration not stated),inactive,2,inactive,,,EC90 (molinema dessetae [15]): 500 µM; EC50 [1]: 100 µM
O=S(=O)(C1OC1c1ccc(Cl)c(Cl)c1)N1CCOCC1 (configuration not stated),,2,,,< 20 µM,Activity (molinema dessetae [19]): Active; Activity (molinema dessetae [20]): Active; EC90 (molinema dessetae [3]): 100 µM

Compound,Activity (molinema dessetae [2]),Activity [4],Activity (molinema dessetae [5]),EC90 (molinema dessetae [6]),EC50 [7],further results
CN1CCN(CC(=O)c2ccccc2)CC1,,,,> 500 µM,> 500 µM,Activity [16]: 1; Activity (molinema dessetae [17]): inactive; Activity (molinema dessetae [18]): inactive
CN1CCN(S(=O)(=O)C2CC2c2ccccc2)CC1 (configuration not stated),inactive,2,inactive,> 500 µM,,EC50 [11]: 500 µM
O=S(=O)([C@@H]1O[C@H]1c1ccccc1)N1CCOCC1,,,,,,Activity (molinema dessetae [23]): Active; Activity [16]: 3; EC50 [1]: 100 µM; EC90 (molinema dessetae [3]): 100 µM; Activity (molinema dessetae [22]): Active
O=S(=O)([C@@H]1O[C@@H]1c1ccccc1)N1CCOCC1,inactive,2,inactive,,,EC90 (molinema dessetae [15]): 500 µM; EC50 [1]: 100 µM
C[C@@H]1O[C@H]1S(=O)(=O)N1CCOCC1,inactive,2,inactive,> 500 µM,> 500 µM,
CN(C)S(=O)(=O)C#Cc1ccccc1,,2,inactive,> 500 µM,,Activity (molinema dessetae [20]): Active; EC50 [11]: 500 µM
IVERMECTIN [listing 2 of 2 here],,,,,< 20 µM,
CN(C)S(=O)(=O)/C=C\c1ccccc1,,,,,,EC90 (molinema dessetae [15]): 500 µM; EC50 [11]: 500 µM
O=C(CS(=O)(=O)N1CCOCC1)c1ccccc1,inactive,2,inactive,> 500 µM,> 500 µM,
C=C(CS(=O)(=O)N1CCN(C)CC1)c1ccccc1,,,,> 500 µM,,EC50 [11]: 500 µM
CN1CCN(S(=O)(=O)CC(=O)c2ccccc2)CC1,,,,> 500 µM,> 500 µM,
O=S(=O)(C1OC1c1ccc(Cl)c(Cl)c1)N1CCCC1 (configuration not stated),,,,,,EC50 [1]: 100 µM; EC90 (molinema dessetae [3]): 100 µM
O=S(=O)(/C=C/c1ccccc1)N1CCOCC1,inactive,2,inactive,> 500 µM,> 500 µM,
CN(C)S(=O)(=O)[C@@H]1O[C@@H]1c1ccccc1,,,,,,EC90 (molinema dessetae [15]): 500 µM; EC50 [11]: 500 µM
C[C@]1(c2ccccc2)O[C@@H]1S(=O)(=O)N1CCOCC1,inactive,2,inactive,> 500 µM,> 500 µM,
Cc1cccc(C2OC2S(=O)(=O)N2CCN(C)CC2)c1 (configuration not stated),,,,,,EC90 (molinema dessetae [15]): 500 µM; EC50 [11]: 500 µM
O=[N+]([O-])c1ccc(C2OC2S(=O)(=O)N2CCOCC2)cc1 (configuration not stated),,,,< 20 µM,< 20 µM,
C1COCCN1 [MORPHOLINE],,,,> 500 µM,> 500 µM,
CN1CCN(S(=O)(=O)[C@@H]2O[C@@H]2c2ccccc2)CC1,,,,,,EC90 (molinema dessetae [15]): 500 µM; Activity [16]: 2; EC50 [1]: 100 µM; Activity (molinema dessetae [17]): inactive; Activity (molinema dessetae [18]): inactive
CCCN1CCN(S(=O)(=O)C2OC2c2ccccc2)CC1 (configuration not stated),inactive,2,,,,Activity (molinema dessetae [24]): inactive; EC90 (molinema dessetae [15]): 500 µM; EC50 [1]: 100 µM
CN1CCN(S(=O)(=O)/C=C/c2ccccc2)CC1,inactive,1,inactive,> 500 µM,,EC50 [11]: 500 µM
